# According to PubChem BioAssay AID488992 (Sanford-Burnham Center for Chemical Genomics, 2010):
# Active and inactive are the calls of the source.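 Rule for the calls: active = IC50 below 20 µM; inactive = the rest.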
# Target: Apelin receptor (Homo sapiens) (UniProt P35414)
# Experiment: APJ antagonists, beta-arrestin recruitment, SAR follow-up, cell-based, luminescence, set 3 (AID 488992)
# Details: CHO-K1 AGTRL-1 PathHunter beta-arrestin
# Summary of the method: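 Assay system: CHO-K1 APJ beta-arrestin complementation cells; reagent: apelin-13 agonist at 10 nM final; dosing: dose-response series; schedule: overnight cell seeding, 90 min compound-agonist exposure at 25 °C; signal: luminescence from beta-gal complementation, read 60 min after detection reagent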
# Sequence of Apelin receptor (Homo sapiens) (P35414 whole entry, looked up): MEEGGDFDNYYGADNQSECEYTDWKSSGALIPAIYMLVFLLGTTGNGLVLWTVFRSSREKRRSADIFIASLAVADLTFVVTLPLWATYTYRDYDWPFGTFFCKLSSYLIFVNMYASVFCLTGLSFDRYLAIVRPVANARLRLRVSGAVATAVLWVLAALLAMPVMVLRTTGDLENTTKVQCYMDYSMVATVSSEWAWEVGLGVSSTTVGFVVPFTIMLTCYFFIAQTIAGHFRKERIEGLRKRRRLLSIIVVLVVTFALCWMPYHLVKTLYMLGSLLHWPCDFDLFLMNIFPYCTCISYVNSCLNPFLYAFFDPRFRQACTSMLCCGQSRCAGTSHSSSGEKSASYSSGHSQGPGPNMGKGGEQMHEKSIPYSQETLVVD
row,SMILES,IC50
1,Cc1ccnc(SCc2cc(=O)c(OC(=O)C(C)C)co2)n1,> 79 µM (inactive)
2,COc1cc(CSc2nc(C)cc(C)n2)ccc1OC(=O)c1ccc([N+](=O)[O-])cc1,> 79 µM (inactive)
3,O=C(Nc1ccc(CSc2ncccn2)cc1)c1ccccc1,> 79 µM (inactive)
4,Cc1ccnc(SCc2cc(=O)c(OC(=O)c3ccno3)co2)n1,> 79 µM (inactive)

# More lines, now with the values ahead:
row,IC50,SMILES
1,> 79 µM (inactive),Cc1ccnc(SCc2cc(=O)c(OC(=O)C(C)(C)C)co2)n1
2,> 79 µM (inactive),CC(=O)Oc1coc(CSc2nccc(C)n2)cc1=O
3,> 79 µM (inactive),Cc1ccnc(SCc2cc(=O)c(OC(=O)c3ccc([N+](=O)[O-])o3)co2)n1
4,> 79 µM (inactive),COc1cc(CSc2nc(C)cc(C)n2)ccc1OC(=O)c1ccccc1
5,> 79 µM (inactive),Cc1ccnc(SCc2cc(=O)c(OCc3ccc(Cl)c([N+](=O)[O-])c3)co2)n1
6,> 79 µM (inactive),COc1cc(CSc2nc(C)cc(C)n2)ccc1OC(=O)c1cccnc1
